Measurements taken from publication PMC4443790 (Neuron, 2015).
Entries after “also recorded” stand apart in the source; their conditions may differ.

Tests used:
[1] = test system: hippocampal SC-CA1 synapse; assay: Theta burst stimulation-induced LTP at the SC-CA1 synapse; design: species or system rat; settings: 1 μM VU0092273 for 20 min then threshold TBS, 35 min after stimulation
Summary of the method: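 Threshold LTP was induced with one theta-burst train: nine bursts of four pulses at 100 Hz, 230 ms interburst interval. fEPSP slope was quantified 35 min after TBS.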

rats [2] = assay: Amphetamine-induced hyperlocomotion; assay type: in vivo, rat
rats [3] = assay: Behavioral convulsions, modified Racine scale; assay type: in vivo; settings: rat
[4] = test system: NMDAR currents in hippocampal CA1 pyramidal cells; assay: Whole-cell recordings of NMDA-evoked currents/responses in CA1 pyramidal cells; design: species or system rat; settings: for effect on NMDA-evoked currents when added alone / effect on NMDAR currents in the presence of 3 μM DHPG: 5PAM523 20 μM, VU0409551 10 μM
[5] = biological target: mGlu5 in rat cortical astrocytes (Rattus norvegicus, UniProt P31424); assay: Glutamate-induced calcium mobilization in cultured rat cortical astrocytes; assay type: cell-based
rats [6] = assay: MK-801-induced hyperlocomotion; assay type: in vivo; settings: rat, p.o.
Summary of the method: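 Male Sprague Dawley rats in an open-field photobeam chamber received vehicle or test compound (10-100 mg/kg, oral, 20% β-cyclodextrin, 3 ml/kg) at t = 30, then MK-801 (0.2 mg/kg s.c. in saline) at t = 60 min. Activity was recorded 60 min more as beam breaks per 5-min bin. AUC from 60 to 120 min gave total ambulations; percent reversal was normalised to vehicle + MK-801; n = 10-12.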

[7] = Satellite PK for Fluoro-Jade studies, repeat oral dosing; assay type: in vivo; settings: rat, 120 mg/kg p.o. once-daily for 4 days, 75% PEG 400 in water
Summary of the method: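 Non-fasted male Sprague Dawley rats received 120 mg/kg orally once daily for 4 days in aqueous PEG 400 vehicle. Serial blood samples were taken at 3, 7 and 24 hr post-dose on day 1 and day 4. Plasma concentrations were quantified by LC-MS/MS.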

rat mGlu5 [8] = biological target: T1, rat mGlu5 (Rattus norvegicus, UniProt P31424); assay: mGlu5-mediated ERK1/2 phosphorylation; assay type: cell-based
Summary of the method: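 HEK293A cells stably expressing rat mGlu5 were used. Phosphorylated ERK1/2 was measured with an ALPHAScreen-based ERK Surefire assay, both with glutamate added and without added glutamate.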

[9] = Rat pharmacokinetics, single oral administration; assay type: in vivo; settings: p.o., 3 mg/kg
mGlu1,2,3,4,6,7,8 = assay: mGlu subtype selectivity screening; assay type: cell-based, rat; settings: 10 μM; shift of agonist concentration response curve
Summary of the method: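 Selectivity across mGlu subtypes: mGlu1 was tested by calcium flux in HEK293 cells stably expressing rat mGlu1. mGlu2, 3, 4, 6, 7 and 8 were each tested by thallium flux through GIRK channels in HEK-293-GIRK cells expressing that subtype.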

[10] = In vitro fraction unbound in rat brain; assay type: in vitro ADME
male Lister-hooded rats = assay: Delayed non-matching to position; assay type: in vivo; settings: Lister-hooded rat, 10-60 mg/kg
Summary of the method: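 Male Lister-hooded rats (350-450 g), trained to stable accurate performance, received vehicle or test compound (10-60 mg/kg) 60 min before testing. Delays were 1, 10, 20 and 30 sec, with 15 trials each (60 total) and a 45 min maximum per session. Read-outs were proportion of correct responses per delay and trials initiated.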

[11] = In vitro fraction unbound in rat plasma; assay type: in vitro ADME
[12] = test system: hippocampal Schaffer collateral-CA1 (SC-CA1) synapse; assay: DHPG-induced LTD, fEPSP recordings at hippocampal SC-CA1 synapse; design: species or system rat; settings: for fEPSP slope, % of baseline: measured 55 min after washout
[13] = test system: NMDAR-fEPSP at SC-CA1 synapse; assay: NMDAR-mediated fEPSPs at the SC-CA1 synapse; design: species or system rat
rats [14] = assay: Contextual fear conditioning; assay type: in vivo; settings: rat, 0.3 - 10 mg/kg, 30 min pretreatment prior to conditioning
Summary of the method: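 Male Sprague Dawley rats (275-300 g) were dosed orally in 20% β-cyclodextrin (3 ml/kg) 30 min before conditioning. In a chamber scented with 10% vanilla extract, they had 2 min habituation, then one 1 s, 0.5 mA shock-context pairing, and returned home after 45 sec. 24 hr later, freezing was scored blind over 2 min 45 sec in the same context without shock or drug.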

[15] = Brain distribution in vivo after oral administration; settings: rat, 1.5 hr after single p.o. 3, 10, 30, 100 mg/kg
[16] = test system: EPSCNMDA/EPSCAMPA at SC-CA1 synapses; settings: 10 μM
[17] = test system: 66 other receptors and ion channels; assay: Radioligand competition binding panel; settings: 10 μM
rats [18] = assay: Fluoro-Jade C staining of rat brain; assay type: in vivo
[19] = Rat pharmacokinetics, single intravenous administration; assay type: in vivo; settings: i.v., 2.5 mg/kg
rat mGlu5 [20] = biological target: T1, rat mGlu5; assay: Intracellular Ca2+ mobilization in HEK293A cells stably expressing rat mGlu5; assay type: cell-based; settings: calcium mobilization
Summary of the method: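 Stably transfected HEK293A cells expressing rat mGlu5. Test compound added first (30 μM in representative traces), then EC20 and EC80 concentrations of glutamate added in sequence; intracellular calcium mobilization traces recorded.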

rats [21] = assay: Amphetamine-induced disruption of prepulse inhibition; assay type: in vivo; settings: rat, 56.6 and 100 mg/kg, 30 min pretreatment
rats [22] = assay: Novel object recognition; assay type: in vivo; settings: rat, 1-10 mg/kg, 30 min prior to exposure; significant at 3 and 10 mg/kg
α2A adrenergic receptors = biological target: T2, α2A adrenergic receptors (Homo sapiens, UniProt P08913); assay: Radioligand competition binding assay; settings: read-out: IC50 at α2A adrenergic receptors
T2 sequence (P08913 1-465): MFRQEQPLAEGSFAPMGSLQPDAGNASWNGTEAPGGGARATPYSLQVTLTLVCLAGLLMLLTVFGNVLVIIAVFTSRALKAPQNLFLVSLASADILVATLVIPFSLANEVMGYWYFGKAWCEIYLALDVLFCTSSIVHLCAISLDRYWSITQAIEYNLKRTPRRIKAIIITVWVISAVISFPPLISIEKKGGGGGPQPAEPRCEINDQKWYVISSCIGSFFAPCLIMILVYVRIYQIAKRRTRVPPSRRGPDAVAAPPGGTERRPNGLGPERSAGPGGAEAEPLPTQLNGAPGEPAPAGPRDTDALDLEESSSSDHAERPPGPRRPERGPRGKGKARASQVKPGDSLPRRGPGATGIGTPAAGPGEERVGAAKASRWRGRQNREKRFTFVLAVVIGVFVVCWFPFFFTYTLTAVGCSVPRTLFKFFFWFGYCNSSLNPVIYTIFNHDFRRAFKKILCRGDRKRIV

rats [23] = assay: Sleep-wake electroencephalography; assay type: in vivo; settings: rat, p.o., 10 mg/kg
[24] = Biotransformation in rat hepatocytes; assay type: in vitro ADME; settings: multiple oxidative pathways
[25] = operational model of allosterism, pERK1/2
[26] = rat, 3-100 mg/kg, 30 min pretreatment, amphetamine 1 mg/kg s.c.

T1 sequence (P31424 21-1203): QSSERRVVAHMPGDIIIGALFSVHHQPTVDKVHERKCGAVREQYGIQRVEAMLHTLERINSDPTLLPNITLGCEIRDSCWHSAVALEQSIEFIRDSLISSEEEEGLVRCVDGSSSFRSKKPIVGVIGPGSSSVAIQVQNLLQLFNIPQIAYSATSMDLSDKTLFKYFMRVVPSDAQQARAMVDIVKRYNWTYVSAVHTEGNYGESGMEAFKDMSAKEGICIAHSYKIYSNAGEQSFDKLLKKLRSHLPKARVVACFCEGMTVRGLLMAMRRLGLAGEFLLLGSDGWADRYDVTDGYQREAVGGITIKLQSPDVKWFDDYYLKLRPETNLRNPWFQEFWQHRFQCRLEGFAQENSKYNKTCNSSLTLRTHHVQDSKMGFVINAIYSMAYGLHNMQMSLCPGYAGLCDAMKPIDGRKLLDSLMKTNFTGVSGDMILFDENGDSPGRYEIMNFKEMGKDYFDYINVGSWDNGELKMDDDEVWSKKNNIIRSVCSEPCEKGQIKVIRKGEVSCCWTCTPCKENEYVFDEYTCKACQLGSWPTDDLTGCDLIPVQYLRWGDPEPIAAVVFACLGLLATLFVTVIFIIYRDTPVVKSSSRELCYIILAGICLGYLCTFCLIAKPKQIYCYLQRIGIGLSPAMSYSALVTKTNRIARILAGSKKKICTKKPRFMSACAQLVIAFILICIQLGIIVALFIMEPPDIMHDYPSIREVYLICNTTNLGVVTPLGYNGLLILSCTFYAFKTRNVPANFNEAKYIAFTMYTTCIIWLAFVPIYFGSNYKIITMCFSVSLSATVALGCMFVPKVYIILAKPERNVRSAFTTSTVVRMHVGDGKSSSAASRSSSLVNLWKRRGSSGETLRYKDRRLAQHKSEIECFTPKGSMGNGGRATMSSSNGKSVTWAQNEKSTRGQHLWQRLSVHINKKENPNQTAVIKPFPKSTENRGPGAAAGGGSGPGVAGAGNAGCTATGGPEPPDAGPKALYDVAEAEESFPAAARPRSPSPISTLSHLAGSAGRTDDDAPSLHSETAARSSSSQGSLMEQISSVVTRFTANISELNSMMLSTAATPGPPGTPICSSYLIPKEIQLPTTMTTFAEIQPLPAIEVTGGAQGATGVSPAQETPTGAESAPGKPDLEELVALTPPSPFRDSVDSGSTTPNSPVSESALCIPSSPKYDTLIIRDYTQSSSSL
Chain of mGlu5 in rat cortical astrocytes (P31424 21-1203): as above

O=C(c1ccc(C#Cc2ccccc2)cc1)N1CCC(O)CC1 [VU0092273]
effect on fEPSP slope in response to threshold TBS [1]: significant potentiation

Cc1nc(C#Cc2cccnc2)cs1 [MTEP, reference compound]
effect on reversal of AHL by VU0409551 (rats [2]; data not shown): blocked

C[C@@H]1CC[C@H](c2noc(-c3ccc(F)cn3)n2)CN1C(=O)c1ccc(F)cc1 [5PAM523, reference compound]
behavioral convulsions (Racine scale) (rats [3]; 5PAM523 56.6 mg/kg): induced behavioral convulsions | effect on NMDA-evoked currents when added alone ([4]; voltage clamp): had no effect | effect on NMDAR currents in the presence of 3 μM DHPG ([4]; voltage clamp): potentiated

Cc1cccc(C#Cc2ccccc2)n1 [MPEP, 2-methyl-6-(phenylethynyl)-pyridine, reference compound]
effect on VU0409551 potentiation of glutamate-induced calcium mobilization ([5]; MPEP 10 μM): blocked

O=C(c1ccc(F)cc1)N1CCc2nc(COc3ccccc3)oc2C1 [VU0409551]
minimal effective dose (MED), reversal of MK-801-induced hyperlocomotion (rats [6]; 10-100 mg/kg, 30 min pretreatment, MK-801 0.2 mg/kg s.c.): 10 mg/kg | maximum reversal of MK-801-induced hyperlocomotion (rats [6]; highest dose 100 mg/kg): 49.7% | AUC0-last day 1 [7]: 96 µM·h | AUC0-last day 4 [7]: 95 µM·h | pERK1/2 agonist activity (rat mGlu5 [8]; absence of added glutamate): increased pERK1/2 in the absence of added glutamate; also recorded: robust agonist activity | glutamate-induced phosphorylation of ERK1/2 (rat mGlu5 [8]; mGlu5-expressing cells): potentiated | agonist efficacy τB (rat mGlu5 [8]; [25]): 1.04 | cooperativity β with glutamate (rat mGlu5 [8]; [25]): 1.43 | area-under-the-curve from 0-last (AUC0-last) [9]: 2.9 µM·h | oral bioavailability (%F) [9]: 63% | effect at the other mGlu receptor subtypes (mGlu1,2,3,4,6,7,8): no effect; also recorded: did not shift the agonist concentration response curve | brain to plasma partition coefficient (Kp) at unrestricted equilibrium ([fup]/[fubr]) ([10]; from in vitro fup and fubr): 1.8 | fraction unbound in rat brain (fubr) ([10]; in vitro): 0.04 | maximum reversal of amphetamine-induced hyperlocomotion (rats [2]; rat, 3-100 mg/kg): 78.1% | ED50, reversal of amphetamine-induced hyperlocomotion (rats [2]; [26]): 5.9 mg/kg | MED, reversal of amphetamine-induced hyperlocomotion (rats [2]; [26]): 3 mg/kg | EC50 (rats [2]; read-out: in vivo EC50 for reversal of AHL, terminal (1.5 hr) unbound brain concentration, individual animal concentration-efficacy data from all dose groups): 97 nM | Emax for reversal of AHL (rats [2]; unbound brain concentration-efficacy analysis): 82% | total number of trials initiated (male Lister-hooded rats; 60 min pretreatment): no change | proportion of correct responses at a 10 and 20 sec delay (male Lister-hooded rats; 60 min pretreatment (60 mg/kg)): increased | fraction unbound in rat plasma (fup) [11]: 0.07 | fEPSP slope, % of baseline ([12]; 10 μM VU0409551 plus 25 μM DHPG): 43.7% ± 4.6% | effect on fEPSP slope when applied alone ([12]; VU0409551 alone, transient, returned to baseline within 10 min of washout): slight depression in the fEPSP slope | effect on NMDAR-fEPSP slope [13]: had no effect | acquisition of fear memory assessed 24 hr later (rats [14]): significantly enhanced | brain to plasma Kp [15]: 2.3 | unbound brain to plasma Kp (Kp,uu) [15]: 1.3 | effect on EPSCNMDA/EPSCAMPA ratio when applied alone [16]: had no effects | activity at 66 other receptors and ion channels [17]: no activity | FJC staining (rats [18]; 360 mg/kg, once daily for 1 month, unpublished findings): can induce FJC staining | FJC staining (rats [18]; rat, 120 mg/kg p.o. daily for four consecutive days, 24 hr after last dose): did not induce | clearance from plasma (CLp) [19]: 33 mL/min/kg | half-life (t1/2) [19]: 3.9 h | volume of distribution at steady-state (Vss) [19]: 9.6 L/kg | intrinsic agonist activity (rat mGlu5 [20]): did not possess intrinsic agonist activity | amphetamine-induced disruptions in PPI (rats [21]): reversed | recognition memory in the novel object recognition task (rats [22]): dose-dependent increase | IC50 (α2A adrenergic receptors): 8.9 µM | intrinsic agonist activity ([5]; cultured rat cortical astrocytes): no intrinsic agonist activity | maximum glutamate response ([5]; rat cortical astrocytes): 79.5% | duration of decreased time asleep post-administration (rats [23]): 2 h | turnover in rat hepatocytes [24]: moderate turnover | behavioral convulsions (rats [3]; repeated once-daily 450 mg/kg over 14 days, data not shown): did not induce behavioral convulsions | effect on 3 μM DHPG-induced depolarization or increase in NMDAR response ([4]; current clamp): did not potentiate | effect on NMDA-evoked responses when applied alone ([4]; current clamp): had no effect | effect on NMDA-evoked currents when added alone ([4]; voltage clamp): had no effect | effect on NMDAR currents in the presence of 3 μM DHPG ([4]; voltage clamp): had no effect

N[C@H](C(=O)O)c1cc(O)cc(O)c1 [DHPG, reference compound]
fEPSP slope, % of baseline ([12]; 25 μM DHPG for 10 min): 78.9% ± 5.7% | fEPSP slope, % of baseline ([12]; 75 μM DHPG for 10 min): 54.9% ± 5.3% | effect of DHPG on inward currents evoked by NMDA ([4]; voltage clamp, DHPG at different concentrations): concentration-dependent increase in inward currents

C[C@@H](NC(=O)c1ccc(C#Cc2cccc(F)c2)cn1)C(C)(C)O [VU0424465, reference compound]
FJC-positive neurons in the auditory cortex and adjacent cortical regions (rats [18]; rat, single dose 3 mg/kg i.p., 24 hr after dose): induced cell death | behavioral convulsions (Racine scale) (rats [3]; VU0424465 3 mg/kg): induced behavioral convulsions
